Data as given in ChEMBL document CHEMBL1921692 (J Med Chem, 2011).

Legend:
[1] = target: T1, Growth hormone secretagogue receptor type 1 (Homo sapiens, UniProt Q92847); assay: Displacement of [125I-His9]-ghrelin from human GRLN receptor by radioligand binding assay
Summary of the method: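 Competitive binding on isolated membranes expressing GRLN, with 125I-His-9 octanoylated ghrelin as radioligand.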

[2] = target: T1, Growth hormone secretagogue receptor type 1; assay: Agonist activity at human GRLN receptor expressed in HEK293 cells assessed as calcium binding by Ca2+ bioluminescence aequorin assay; type: functional, cell-based
Summary of the method: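 HEK-293 cells expressing human GRLN. Ca2+ bioluminescence read out by aequorin. Duplicate samples, maximum tolerated interassay variability ±10%. Full agonism defined as maximal response >70% of that of octanoylated human ghrelin.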

[3] = Cmax in Sprague-Dawley rat at 8 mg/kg, po; type: ADME, organism-based; parameters: dose 8 mg/kg, route oral; conditions: in vivo
Summary of the method: (§1)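 Male Sprague−Dawley rats (250 ± 20 g), 3 per compound in a single experiment, gavage 8 mg/kg in physiological saline. Blood taken at 12 time points over 6 h into K3EDTA tubes. Plasma stored at −20 °C, assayed by LC-MS/MS, noncompartmental analysis.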

[4] = AUC (0 to infinity) in Sprague-Dawley rat at 8 mg/kg, po; type: ADME, organism-based; parameters: time infinity, dose 8 mg/kg, route oral; conditions: plasma; summary of the method: as §1
[5] = Permeability across mucosal to serosal side in human Caco2 cells; type: ADME, cell-based; conditions: Caco-2, read-out: permeability
[6] = Permeability across serosal to mucosal side human Caco2 cells; type: ADME, cell-based; conditions: Caco-2, read-out: permeability
[7] = Drug metabolism in rat liver microsomes after 15 mins; type: ADME, Microsome; conditions: read-out: Drug metabolism
[8] = target: Cytochrome P450 3A4 (Homo sapiens, UniProt P08684); assay: Inhibition of human CYP3A4; type: ADME
Sequence of Cytochrome P450 3A4 (P08684 whole entry): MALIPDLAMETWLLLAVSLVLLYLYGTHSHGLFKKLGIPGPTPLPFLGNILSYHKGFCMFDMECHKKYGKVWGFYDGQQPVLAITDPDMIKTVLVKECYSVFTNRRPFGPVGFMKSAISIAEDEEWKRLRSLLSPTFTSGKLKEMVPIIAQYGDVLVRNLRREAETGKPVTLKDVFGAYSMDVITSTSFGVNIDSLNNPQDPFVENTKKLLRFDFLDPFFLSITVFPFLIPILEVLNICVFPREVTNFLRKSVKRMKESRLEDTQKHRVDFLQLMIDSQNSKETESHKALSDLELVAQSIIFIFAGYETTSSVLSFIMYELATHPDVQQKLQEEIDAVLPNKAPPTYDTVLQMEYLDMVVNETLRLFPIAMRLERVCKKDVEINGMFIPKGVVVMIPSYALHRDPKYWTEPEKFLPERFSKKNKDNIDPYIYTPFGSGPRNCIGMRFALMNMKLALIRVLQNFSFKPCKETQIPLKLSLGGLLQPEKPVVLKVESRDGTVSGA

[9] = target: Cytochrome P450 2D6 (Homo sapiens, UniProt P10635); assay: Inhibition of human CYP2D6; type: ADME
Sequence of Cytochrome P450 2D6 (P10635 whole entry): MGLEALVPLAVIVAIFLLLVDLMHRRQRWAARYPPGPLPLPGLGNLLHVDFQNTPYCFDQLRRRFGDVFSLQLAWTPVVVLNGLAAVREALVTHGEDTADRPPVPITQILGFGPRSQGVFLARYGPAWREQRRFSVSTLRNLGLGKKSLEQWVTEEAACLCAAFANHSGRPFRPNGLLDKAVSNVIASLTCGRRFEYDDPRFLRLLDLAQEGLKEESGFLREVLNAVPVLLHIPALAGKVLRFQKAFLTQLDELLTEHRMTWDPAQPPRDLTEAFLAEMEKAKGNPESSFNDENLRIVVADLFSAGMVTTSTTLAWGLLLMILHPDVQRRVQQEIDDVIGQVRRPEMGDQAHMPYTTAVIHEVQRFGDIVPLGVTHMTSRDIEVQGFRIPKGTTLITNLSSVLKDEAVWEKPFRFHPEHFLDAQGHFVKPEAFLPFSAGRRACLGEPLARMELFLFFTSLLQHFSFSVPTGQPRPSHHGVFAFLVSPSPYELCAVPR

[10] = target: Cytochrome P450 2C9 (Homo sapiens, UniProt P11712); assay: Inhibition of human CYP2C9; type: ADME
Sequence of Cytochrome P450 2C9 (P11712 whole entry): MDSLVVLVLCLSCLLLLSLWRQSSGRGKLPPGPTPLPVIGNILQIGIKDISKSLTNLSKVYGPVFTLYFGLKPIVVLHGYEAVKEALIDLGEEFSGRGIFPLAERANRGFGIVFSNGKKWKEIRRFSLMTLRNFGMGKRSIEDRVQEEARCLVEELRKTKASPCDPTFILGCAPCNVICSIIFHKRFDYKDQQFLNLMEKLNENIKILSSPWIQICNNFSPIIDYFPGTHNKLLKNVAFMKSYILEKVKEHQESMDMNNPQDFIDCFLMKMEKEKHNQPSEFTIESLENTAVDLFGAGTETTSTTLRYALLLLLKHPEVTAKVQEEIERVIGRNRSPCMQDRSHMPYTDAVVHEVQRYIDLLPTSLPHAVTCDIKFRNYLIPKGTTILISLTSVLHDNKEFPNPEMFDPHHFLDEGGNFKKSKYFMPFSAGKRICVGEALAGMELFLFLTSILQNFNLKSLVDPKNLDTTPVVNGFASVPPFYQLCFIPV

[11] = target: Cytochrome P450 2C19 (Homo sapiens, UniProt P33261); assay: Inhibition of human CYP2C19; type: ADME
Sequence of Cytochrome P450 2C19 (P33261 whole entry): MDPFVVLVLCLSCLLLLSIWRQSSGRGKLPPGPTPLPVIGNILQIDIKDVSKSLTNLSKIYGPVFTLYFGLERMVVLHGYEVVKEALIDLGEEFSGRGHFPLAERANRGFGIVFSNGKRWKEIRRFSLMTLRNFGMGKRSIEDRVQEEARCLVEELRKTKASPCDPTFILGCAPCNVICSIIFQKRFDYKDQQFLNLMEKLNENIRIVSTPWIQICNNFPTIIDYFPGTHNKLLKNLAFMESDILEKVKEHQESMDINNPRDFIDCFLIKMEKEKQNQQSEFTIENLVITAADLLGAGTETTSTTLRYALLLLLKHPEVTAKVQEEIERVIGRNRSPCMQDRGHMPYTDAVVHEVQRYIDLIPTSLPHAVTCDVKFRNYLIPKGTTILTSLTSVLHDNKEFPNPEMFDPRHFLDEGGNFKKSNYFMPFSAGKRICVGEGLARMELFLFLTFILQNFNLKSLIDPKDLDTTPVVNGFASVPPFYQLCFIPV

[12] = target: T2, Cytochrome P450 1A2 (Homo sapiens, UniProt P05177); assay: Inhibition of human CYP1A2; type: ADME
T2 sequence (P05177 whole entry): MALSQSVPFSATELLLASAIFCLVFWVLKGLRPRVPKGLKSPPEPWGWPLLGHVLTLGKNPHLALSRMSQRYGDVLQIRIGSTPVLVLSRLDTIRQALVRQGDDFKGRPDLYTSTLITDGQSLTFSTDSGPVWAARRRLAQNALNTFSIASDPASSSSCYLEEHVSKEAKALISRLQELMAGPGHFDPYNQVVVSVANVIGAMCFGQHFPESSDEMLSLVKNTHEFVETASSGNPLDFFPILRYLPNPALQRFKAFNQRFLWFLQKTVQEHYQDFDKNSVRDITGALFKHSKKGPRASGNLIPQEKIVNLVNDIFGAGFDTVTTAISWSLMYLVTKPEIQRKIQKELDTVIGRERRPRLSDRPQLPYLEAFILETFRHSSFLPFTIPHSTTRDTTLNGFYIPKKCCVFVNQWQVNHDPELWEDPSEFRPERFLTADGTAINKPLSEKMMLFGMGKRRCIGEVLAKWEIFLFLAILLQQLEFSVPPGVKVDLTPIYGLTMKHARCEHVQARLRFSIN

[13] = Cmax in cynomolgus monkey at 8 mg/kg, po; type: ADME, organism-based, Macaca fascicularis; parameters: dose 8 mg/kg, route oral; conditions: in vivo
[14] = tested on: Salmonella typhimurium; assay: Induction of mutagenicity in Salmonella Typhimurium up to 5000 ug/plate by Ames test; type: toxicity, organism-based; conditions: salmonella enterica subsp. enterica serovar typhimurium
Summary of the method: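 Ames test run up to 5000 μg/plate.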

[15] = Dissociation constant, pKa of the compound; type: physicochemical
[16] = tested on: Rattus norvegicus; assay: Induction of gastric emptying in overnight-fasted iv dosed Wistar rat measured after 15 mins by […] analysis; type: functional, organism-based, Stomach
Summary of the method: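 Overnight-fasted male Wistar rats (200 ± 20 g), N = 5 per point. Compound given IV in 9% 2-hydroxypropyl-β-cyclodextrin together with an oral 2% methylcellulose meal containing 0.05% phenol red (2 mL). Sacrifice 15 min later; phenol red left in stomach read at 560 nm. […] Metoclopramide positive control at 10 mg/kg IV.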

[17] = tested on: Cynomolgus monkey; assay: Oral bioavailability in cynomolgus monkey at […]; conditions: in vivo
[18] = tested on: Cynomolgus monkey; assay: AUC (0 to infinity) in cynomolgus monkey at […], po; conditions: in vivo
[19] = Oral bioavailability in Sprague-Dawley rat at 8 mg/kg; conditions: in vivo
[20] = Drug excretion in Sprague-Dawley rat assessed as unchanged recovery in feces at 6 mg/kg, iv measured after 30 mins; conditions: faeces
[21] = target: motilin receptor (Homo sapiens) (UniProt O43193); assay: Selectivity ratio of EC50 for human motilin receptor to EC50 for human GRLN receptor
[22] = Elimination half life in Sprague-Dawley rat at 2 m/kg, iv; type: ADME, organism-based; conditions: in vivo, read-out: beta t1/2
[23] = Volume of distribution at steady state in Sprague-Dawley rat at 2 m/kg, iv; type: ADME, organism-based; conditions: in vivo, read-out: Vdss
[24] = Clearance in Sprague-Dawley rat at 2 m/kg, iv; type: ADME, organism-based; conditions: in vivo
[25] = Half life in human liver microsomes; type: ADME, Microsome
[26] = Clearance in cynomolgus monkey at 0.5 mg/kg, iv; conditions: in vivo
[27] = Elimination half life in cynomolgus monkey at 0.5 mg/kg, iv; conditions: in vivo, read-out: beta t1/2
[28] = Volume of distribution at steady state in cynomolgus monkey at 0.5 mg/kg, iv; conditions: in vivo, read-out: Vdss

T1 sequence (Q92847 whole entry): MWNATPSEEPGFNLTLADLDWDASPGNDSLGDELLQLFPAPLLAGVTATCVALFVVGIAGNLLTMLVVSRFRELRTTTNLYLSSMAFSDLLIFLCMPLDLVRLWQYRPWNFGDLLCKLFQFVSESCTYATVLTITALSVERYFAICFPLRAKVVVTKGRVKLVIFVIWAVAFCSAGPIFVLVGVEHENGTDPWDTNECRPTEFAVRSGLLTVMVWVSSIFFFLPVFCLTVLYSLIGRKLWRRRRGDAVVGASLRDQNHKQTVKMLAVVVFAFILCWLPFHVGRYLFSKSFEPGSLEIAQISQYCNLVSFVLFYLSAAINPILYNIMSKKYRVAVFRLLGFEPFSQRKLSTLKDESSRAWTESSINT

SMILES	Ki [1]	EC50 [2]	Cmax [3]	AUC(0-inf) [4]	Papp A→B [5]	Papp B→A [6]	metabolised at […] [7]	IC50 [8]	IC50 [9]	IC50 [10]	IC50 [11]	IC50 [12]	Cmax [13]	EC50 [16]	F [17]	AUC [18]	bioavailability [19]	further results
C[C@@H]1CN[C@@H](C2CC2)C(=O)N(C)[C@H](C)C(=O)N[C@H](Cc2ccc(F)cc2)C(=O)NCCCc2ccccc2O1.Cl.O [ULIMORELIN HYDROCHLORIDE]	16 nM	29 nM	390 nM	1.37 µM·h	15 ×10⁻⁶ cm/s	14 ×10⁻⁶ cm/s	68%	2400 nM	84000 nM	66000 nM	> 100000 nM	> 100000 nM	1400 nM	0.91 mg/kg	24%	75.4 µM·min	24%	Activity [14]: Non-toxic; pKa [15]: 7.17; dose excreted at 0.5 h [20]: 95%
CCC[C@@H]1NCCOc2ccccc2/C=C/CNC(=O)[C@@H](Cc2ccccc2)NC(=O)CN(C)C1=O	86 nM	134 nM	–	–	–	–	–	–	–	–	–	–	–	–	–	–	–	Ratio EC50 [21]: > 100
C[C@@H]1C(=O)N[C@H](Cc2ccc(F)cc2)C(=O)NCCCc2ccc(F)cc2OCCN[C@@H](C2CC2)C(=O)N1C	2.6 nM	27 nM	900 nM	1.67 µM·h	19.8 ×10⁻⁶ cm/s	12.5 ×10⁻⁶ cm/s	54%	1200 nM	31000 nM	> 100000 nM	> 100000 nM	> 100000 nM	90 nM	1.2 mg/kg	7%	10.3 µM·min	36%	half-life [22]: 44 min; Vd [23]: 1.8 L/kg; clearance [24]: 28 mL/min/kg; half-life [25]: 41 min; clearance [26]: 20 mL/min/kg; half-life [27]: 29 min; Vd [28]: 0.66 L/kg
